Measured values gathered from unrelated publications.
Each line is one published result; the experiments were not run side by side.
Target: Calcium/calmodulin-dependent protein kinase type II subunit alpha (CAMK2A, Homo sapiens, UniProt Q9UQM7)

Structure (SMILES)	assay	setting	remaining binding [%]
C[C@@H](c1ccc(-n2cnc3c(N)ncnc32)cc1)N1CCc2nn(C)c(Cc3ccccc3)c2C1=O	binding, competition with immobilised ligand	0.1 µM	91
O=C(Nc1c[nH]nc1C(=O)NC1CCNCC1)c1cc(F)cc(F)c1	binding, competition with immobilised ligand	1 µM	100
CN(C)c1nccc(-c2cnc3ncccn23)n1	binding	1 µM	92
CCOC(=O)c1cc2cc(-c3cc(C(=O)NCc4ccc(C(=O)O)cc4)nn3C)ccc2[nH]1	cell-free assay, competition with immobilised ligand	0.1 µM	76
CN(CCCC(F)(F)F)c1nccc(-c2cnn3ncccc23)n1	binding	1 µM	91
CN(C(=O)c1ccccc1)c1cc(N(C)c2ccc3c(c2)CCc2ccc(C(=O)NCCN4CCOCC4)cc2C3=O)ccc1F	cell-free assay, competition with immobilised ligand	1 µM	86
CCN1CCN(Cc2ccc(C(=O)Nc3ccc(C)c(Oc4ccc5c(c4)CC(=O)N5)c3)cc2C(F)(F)F)CC1	binding, competition with immobilised ligand	1 µM	100
O=C(NC[C@@H]1[C@H]2CN(C(=O)OCc3cc(C(F)(F)F)cc(C(F)(F)F)c3)C[C@@H]12)c1ccc2[nH]nnc2c1	cell-free assay, competition with immobilised ligand	1 µM	91
c1cnn2ncc(-c3ccnc(N4CCC45COC5)n3)c2c1	binding	1 µM	76
CS(=O)(=O)NCC[C@H](NC(=O)c1cncc2c1cnn2-c1ccc(F)cc1)c1ccnc(S(C)(=O)=O)c1	cell-free assay, competition with immobilised ligand	1 µM	100
CNC(=O)[C@@H]1CC[C@@H](n2c(-c3ccc4cnccc4c3)nc3ccc(C(=O)NCc4cccc(C(N)=O)c4)cc32)C1	binding, competition with immobilised ligand	1 µM	100
O=C(c1ccc(Nc2ncc(Cl)c(-c3ccc(Cl)s3)n2)cc1)N1CCC(N2CCCC2)CC1	binding, competition with immobilised ligand	1 µM	82
COc1ccc2c(c1)O[C@H](c1ccc(OC)c(OC)c1)C[C@@H]2NC(=O)C1(c2ccc3c(c2)OC(F)(F)O3)CC1	cell-free assay, competition with immobilised ligand	1 µM	100
COc1cnc(Nc2cccc(S(N)(=O)=O)c2)nc1N1CCN(c2ccccc2)CC1	binding, competition with immobilised ligand	1 µM	87
N[C@@H]1CCN(c2nccc(-c3cnn4ncccc34)n2)C1	binding	1 µM	100
CC(=O)C1=C(C)N(c2cccc(C(F)(F)F)c2)C(=O)N[C@@H]1c1ccc(C#N)nc1	cell-free assay, competition with immobilised ligand	1 µM	92.5
CN(c1nccc(-c2cnn3ncccc23)n1)C1CC1	binding	1 µM	93
Cc1cnc(Nc2ccc(C(=O)N3CCC(N4CCCC4)CC3)cc2)nc1-c1cc2ccccc2s1	binding, competition with immobilised ligand	1 µM	58
C[C@@H]1CCN(c2nccc(-c3cnn4ncccc34)n2)C1	binding	1 µM	80
NS(=O)(=O)c1cc(NC(=O)Cc2ccccc2)ccc1Oc1cccc(Cl)c1	cell-free assay, competition with immobilised ligand	1 µM	96
CC1CCCN1c1nccc(-c2cnn3ncccc23)n1 (stereo not shown)	binding	1 µM	90
O=C(c1ccc(Nc2ncc(Cl)c(-c3cc4ccccc4s3)n2)cc1)N1CCC(N2CCCC2)CC1	binding, competition with immobilised ligand	1 µM	75
